“And” between values parts separate entries of the source, which are not always exact repeats. Identical values can stand only once.
How the values were obtained:
[1] = test system: NAADP-mediated Ca^2+ release; assay: NAADP-mediated Ca2+ release bioassay in sea urchin egg homogenate; assay type: biochemical, Lytechinus pictus; details: for Ca2+ release induced by the compound itself in the bioassay: compound at 125 μM
[2] = test system: mouse pancreatic beta cells; assay: NAADP-mediated Ca2+ spiking in patch-clamped pancreatic beta cells; assay type: cell-based; details: pre-incubation with 125 μM in bathing solution; NAADP 50 nM via patch pipette
Procedure, shortened: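 Whole-cell patch clamp at room temperature. Borosilicate pipettes were 3–5 MΩ and the holding potential was −70 mV. Test compound was pre-incubated in the bath. Read-out was Ca2+-dependent current traces.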

[3] = test system: glucose-induced Ca^2+ increases in mouse pancreatic islets; assay: glucose-induced Ca2+ signaling in isolated pancreatic islets; assay type: cell-based; details: isolated mouse islet, glucose 10 mM, compound 100 μM
intact sea urchin eggs = assay: NAADP-induced Ca2+ release in intact sea urchin eggs; assay type: cell-based; details: 100 μM compound in artificial seawater; NAADP microinjected
[4] = test system: voltage-gated Ca^2+ channels; assay: KCl depolarization-induced Ca2+ transient in islets; assay type: cell-based, mouse; details: 100 μM compound; glucose 10 mM, diazoxide 100 μM, KCl 45 mM
Procedure, shortened: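 Pancreatic beta cells loaded with fura-PE3 acetoxymethyl ester for Ca2+ imaging. Cells were held in glucose and diazoxide, then depolarized with KCl with or without test compound in the bath. Data given as mean ± standard error of the mean and compared by one-tailed t-tests.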

[5] = test system: sea urchin egg binding protein (NAADP receptor); assay: [32P]NAADP radioligand displacement binding assay, sea urchin egg homogenate; parameters: species or system Lytechinus pictus
[6] = test system: mitochondrial metabolism (NAD(P)H); assay: glucose-induced NAD; assay type: cell-based, mouse; details: 100 μM compound
Procedure, shortened: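 Islets of Langerhans were pre-incubated 60 min at 37°C in control medium containing 3 mM glucose. NAD(P)H autofluorescence was recorded at 360 nm excitation and >470 nm emission. Changes were expressed as percent of basal values within the same islet.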

[7] = test system: inositol 1,4,5-trisphosphate-mediated Ca^2+ release; assay: inositol 1,4,5-trisphosphate-mediated Ca2+ release in sea urchin egg homogenate; assay type: biochemical, Lytechinus pictus; details: read-out: EC50, Ca2+ release
Procedure, shortened: (§1)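 Lytechinus pictus egg homogenate with the Ca2+ dye fluo-3 and ATP. Second messenger added and Ca2+ release followed as fluo-3 fluorescence (RFU), in a plate reader (2-4 replicates) or a fluorimeter.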

[8] = test system: cyclic ADP-ribose-mediated Ca^2+ release; assay: cyclic ADP-ribose-mediated Ca2+ release in sea urchin egg homogenate; assay type: biochemical, Lytechinus pictus; details: read-out: EC50, Ca2+ release
Procedure, shortened: as §1

[9] = solubility in 25% dimethylsulfoxide or 25% dimethylformamide; assay type: physicochemical

With COc1ccc2[nH]c(C(=O)O)c(CCNC(=O)CO/N=C3/C=C[C@@]4(C)C(=C3)CC[C@@H]3[C@H]4CC[C@]4(C)[C@H]3CC[C@]4(C)O)c2c1 [Nrd-10] the “Ca2+ release induced by the compound itself in the bioassay” value [1] was “induced irreversible Ca^2+ release”.
For “nicotinic acid adenine dinucleotide phosphate [NAADP, reference compound]”, the EC50 ([1]; read-out: EC50, Ca2+ release, sea urchin egg homogenate) was 35 nM and 30 to 50 nM.
With COc1ccc(C2N[C@H](C(=O)O)Cc3c2[nH]c2ccccc32)cc1CN1CCN(c2ccccc2F)CC1 (stereo partly shown) [Ned-19] the “NAADP-mediated Ca2+ spiking” value [2] was “blocked NAADP-mediated Ca^2+ spiking”, the “effect on glucose-induced Ca2+ signal” value [3] was “reduced the amplitude of the oscillations and reduced the elevated plateau to the nonstimulated level” and the “NAADP-induced Ca2+ increase in intact sea urchin eggs” value (intact sea urchin eggs) was “failed to elicit a Ca^2+ increase”. For the same compound, the “KCl depolarization-induced Ca2+ transient” value [4] was “unaltered”, the “dissociation from the NAADP receptor (recovery of [32P]NAADP binding)” value ([5]; Ned-19 10 μM, after 5 days of incubation) was “only about half the bound Ned-19 dissociates” and the “Hill coefficient, [32P]NAADP binding competition” value ([5]; commercial Ned-19) was −2.3. The “Hill coefficient, inhibition of NAADP-mediated Ca2+ release” value ([1]; commercial Ned-19) was −0.6, the “effect on NAADP concentration-response curve” value ([1]; constant presence of 125 μM compound (figure legend: 100 μM)) was “reduced the maximum release and shifted the EC50 to the right” and the “glucose-induced increase in NADH and NADPH fluorescence” value [6] was “still occurred”.
With FC(F)(F)c1cccc(N2CCN(Cn3nc(COc4ccccc4)n(-c4ccccc4)c3=S)CC2)c1 [Ned-16] the “Ca2+ release induced by the compound itself in the bioassay” value [1] was “induced irreversible Ca^2+ release”.
With N=c1c2ncn3c2ncn1[C@@H]1O[C@H](COP(=O)(O)OP(=O)(O)OC[C@H]2O[C@@H]3[C@H](O)[C@@H]2O)[C@@H](O)[C@H]1O [cADPR, cyclic ADP-ribose] the EC50 [8] was 300 nM.
With CCC(=O)N1N=C(c2ccc(C3=NN(C(=O)CC)[C@H](c4cccc(OC)c4OC)C3)cc2)C[C@H]1c1cccc(OC)c1OC [Nrd-11] the solubility [9] was “sparingly soluble”.
In the case of C=C1NN(c2nc(-c3cccc([N+](=O)[O-])c3)cs2)C(=O)/C1=N/Nc1ccc(Cl)cc1C(=O)c1ccccc1 [Nrd-7], the solubility [9] is reported as “sparingly soluble”.
